Assay results taken from article PMC5474392 (Bioorganic & medicinal chemistry letters, 2016).

Key:
MCF-7 = test: antiproliferative assay, MCF-7; type: cell-based; conditions: Homo sapiens, MCF7, read-out: IC50 MCF-7
In short: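 Run as an antiproliferative screen on human cancer lines alongside the normal mammary epithelial line MCF-10, with a positive control included. The highest test concentration was 33.3 μM.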

MCF-10 = test: antiproliferative assay, normal mammary epithelial cell line MCF-10; type: cell-based; conditions: Homo sapiens, MCF10, read-out: IC50 MCF-10
In short: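 Human cancer and normal mammary epithelial lines were tested in an antiproliferative assay. Shikonin served as the positive control. The highest test concentration was 33.3 μM.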

IC50 (MCF-7) [µM] | Structure (SMILES) | IC50 (MCF-10) [µM]
1.17 | COc1cccc2c1C(=O)c1c(O)c3c(c(O)c1C2=O)C[C@@](O)(C(=O)CO)C[C@@H]3O[C@H]1C[C@H](N)[C@H](O)[C@H](C)O1 [Doxorubicin, reference compound] | –
> 33.3 | O=C1C2=C(C(=O)c3ccccc31)C(O)C1=C(O)CC(c3ccccc3)C1=C2O (stereo not drawn) [Compound 4a] | > 33.3
